In ChEMBL document CHEMBL1131460, “2-substituted (2SR)-2-amino-2-((1SR,2SR)-2-carboxycycloprop-1-yl)glycines as potent and selective antagonists of group II metabotropic glutamate receptors. 2. Effects of aromatic substitution, pharmacological characterization, and bioavailability” (J Med Chem, 1998):

How the values were obtained:
[1] = Binding affinity for Group II Metabotropic glutamate receptor was measured using [3H]glutamate in rat forebrain membranes; format: cell membranes, Membrane
How it was run: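 ACPD-sensitive [³H]glutamate binding to group II mGluRs in rat forebrain membranes, reported as IC50. Most values are single-point determinations; others are averages of two or three determinations. Values in parentheses are percent radioligand displacement at 1 μM.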

[2] = biological target: T1, Metabotropic glutamate receptor 2 (Homo sapiens, UniProt Q14416); test: Effect on 1S,3R-ACPD-induced inhibition of forskolin stimulated cyclic-AMP in RGT cells expressing human Metabotropic glutamate receptor 2; format: functional, cell-based
[3] = biological target: T2, Metabotropic glutamate receptor 3 (Homo sapiens, UniProt Q14832); test: Effect on 1S,3R-ACPD-induced inhibition of forskolin stimulated cyclic-AMP in RGT cells expressing human Metabotropic glutamate receptor 3; format: functional, cell-based
[4] = biological target: T1, Metabotropic glutamate receptor 2; test: Compound was tested its ability to block 1S,3R-ACPD-induced inhibition of forskolin stimulated cyclic-AMP in RGT cells transfected with human Metabotropic glutamate receptor 2; Agonist; format: functional, cell-based
How it was run: (§1)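 RGT cells transfected with human mGluR2 or mGluR3 were used. Forskolin-stimulated cyclic AMP was inhibited by (1S,3R)-ACPD, and compounds were tested for antagonism of this inhibition, giving IC50.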

[5] = biological target: T2, Metabotropic glutamate receptor 3; test: Compound was tested its ability to block 1S,3R-ACPD-induced inhibition of forskolin stimulated cyclic-AMP in RGT cells transfected with human Metabotropic glutamate receptor 3; Agonist; format: functional, cell-based; how it was run: as §1

T1 sequence (Q14416 whole entry): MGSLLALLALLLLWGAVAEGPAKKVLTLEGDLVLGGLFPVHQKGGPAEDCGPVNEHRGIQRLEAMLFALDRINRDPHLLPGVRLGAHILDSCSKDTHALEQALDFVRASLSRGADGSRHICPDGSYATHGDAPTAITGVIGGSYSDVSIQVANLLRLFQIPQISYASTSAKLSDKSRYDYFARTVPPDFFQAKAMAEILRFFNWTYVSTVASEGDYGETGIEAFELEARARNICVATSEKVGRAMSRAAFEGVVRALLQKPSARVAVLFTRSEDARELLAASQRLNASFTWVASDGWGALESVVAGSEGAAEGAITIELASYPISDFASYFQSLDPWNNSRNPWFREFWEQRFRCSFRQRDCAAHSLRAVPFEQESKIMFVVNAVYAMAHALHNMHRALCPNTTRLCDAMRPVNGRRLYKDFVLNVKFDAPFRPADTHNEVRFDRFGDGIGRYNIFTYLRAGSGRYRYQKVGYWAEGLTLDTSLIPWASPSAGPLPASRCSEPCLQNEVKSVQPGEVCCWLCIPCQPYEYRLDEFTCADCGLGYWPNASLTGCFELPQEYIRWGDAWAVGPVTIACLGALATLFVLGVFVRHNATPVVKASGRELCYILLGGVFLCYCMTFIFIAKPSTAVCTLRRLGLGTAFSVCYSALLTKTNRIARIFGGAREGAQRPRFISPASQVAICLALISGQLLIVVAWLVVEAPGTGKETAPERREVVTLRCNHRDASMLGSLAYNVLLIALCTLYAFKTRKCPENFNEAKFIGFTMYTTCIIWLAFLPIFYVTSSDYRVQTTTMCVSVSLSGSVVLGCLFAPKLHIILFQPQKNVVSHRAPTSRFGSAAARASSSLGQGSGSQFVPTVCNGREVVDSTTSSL
T2 sequence (Q14832 whole entry): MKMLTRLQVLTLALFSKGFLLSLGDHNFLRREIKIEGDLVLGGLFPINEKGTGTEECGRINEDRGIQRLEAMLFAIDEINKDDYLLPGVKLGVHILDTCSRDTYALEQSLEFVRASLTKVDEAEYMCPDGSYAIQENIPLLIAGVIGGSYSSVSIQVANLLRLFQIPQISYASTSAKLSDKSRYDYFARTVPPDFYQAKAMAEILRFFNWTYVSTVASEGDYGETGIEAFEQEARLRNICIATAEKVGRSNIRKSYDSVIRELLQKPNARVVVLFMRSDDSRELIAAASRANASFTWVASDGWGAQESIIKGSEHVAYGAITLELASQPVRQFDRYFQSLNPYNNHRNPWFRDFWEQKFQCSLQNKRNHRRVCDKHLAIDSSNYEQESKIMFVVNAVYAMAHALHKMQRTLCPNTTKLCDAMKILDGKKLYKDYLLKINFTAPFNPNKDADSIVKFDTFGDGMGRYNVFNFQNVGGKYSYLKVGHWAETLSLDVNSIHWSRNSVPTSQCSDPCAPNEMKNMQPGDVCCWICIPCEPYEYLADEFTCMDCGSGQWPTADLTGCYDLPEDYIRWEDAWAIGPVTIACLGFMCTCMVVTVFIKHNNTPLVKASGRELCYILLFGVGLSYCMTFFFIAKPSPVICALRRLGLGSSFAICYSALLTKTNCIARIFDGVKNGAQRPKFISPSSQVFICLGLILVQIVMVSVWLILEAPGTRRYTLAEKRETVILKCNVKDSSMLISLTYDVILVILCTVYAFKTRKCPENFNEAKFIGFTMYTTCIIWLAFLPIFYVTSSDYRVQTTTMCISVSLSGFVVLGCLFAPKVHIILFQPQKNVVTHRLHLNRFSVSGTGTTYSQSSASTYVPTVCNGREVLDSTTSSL

| SMILES | IC50 [1] | also measured |
| --- | --- | --- |
| CCCc1cccc(CC[C@](N)(C(=O)O)C2C[C@@H]2C(=O)O)c1 (some centres undefined) | 570 nM |  |
| CS(=O)(=O)c1cccc(CC[C@](N)(C(=O)O)C2C[C@@H]2C(=O)O)c1 (some centres undefined) [listing 1 of 2 here] | 2400 nM |  |
| N[C@@](CCc1ccccc1F)(C(=O)O)C1C[C@@H]1C(=O)O (some centres undefined) | 310 nM |  |
| N[C@@](CCc1ccccc1O)(C(=O)O)C1C[C@@H]1C(=O)O (some centres undefined) | 220 nM |  |
| N[C@@](CCc1ccc(Cl)cc1)(C(=O)O)C1C[C@@H]1C(=O)O (some centres undefined) | 410 nM |  |
| N[C@@](CCc1ccc(O)cc1)(C(=O)O)C1C[C@@H]1C(=O)O (some centres undefined) | 300 nM |  |
| N[C@@](CCc1c(Cl)cccc1Cl)(C(=O)O)C1C[C@@H]1C(=O)O (some centres undefined) | 710 nM |  |
| Nc1cccc(CC[C@](N)(C(=O)O)C2C[C@@H]2C(=O)O)c1 (some centres undefined) |  | IC50 [2]: 3100 nM; IC50 [3]: 200 nM |
| COc1ccccc1CC[C@](N)(C(=O)O)C1C[C@@H]1C(=O)O (some centres undefined) | 170 nM |  |
| N[C@@](CCc1c(F)c(F)c(F)c(F)c1F)(C(=O)O)C1C[C@@H]1C(=O)O (some centres undefined) | 370 nM |  |
| COc1ccc(CC[C@](N)(C(=O)O)C2C[C@@H]2C(=O)O)cc1OC (some centres undefined) | 460 nM |  |
| N[C@@](CCc1ccc(-c2ccccc2)cc1)(C(=O)O)C1C[C@@H]1C(=O)O (some centres undefined) | 1500 nM |  |
| N[C@@](CC1c2ccccc2Oc2ccccc21)(C(=O)O)[C@H]1C[C@@H]1C(=O)O | 530 nM |  |
| N[C@@](CCc1cc(F)ccc1F)(C(=O)O)C1C[C@@H]1C(=O)O (some centres undefined) | 290 nM |  |
| NC(CCc1ccccc1)(C(=O)O)[C@H]1C[C@@H]1C(=O)O (some centres undefined) | 320 nM |  |
| COc1cccc(CC[C@](N)(C(=O)O)C2C[C@@H]2C(=O)O)c1OC (some centres undefined) | 4900 nM |  |
| N[C@@](CCc1cccc(C2CCCC2)c1)(C(=O)O)C1C[C@@H]1C(=O)O (some centres undefined) | > 10000 nM |  |
| N[C@@](CCc1cccc(Oc2ccccc2)c1)(C(=O)O)C1C[C@@H]1C(=O)O (some centres undefined) | 220 nM |  |

| SMILES | IC50 [1] | also measured |
| --- | --- | --- |
| N[C@@H](C(=O)O)C1C[C@@H]1C(=O)O (some centres undefined) | 470 nM | IC50 [4]: Agonist; IC50 [5]: Agonist |
| N[C@@](CCc1ccc(C(=O)O)cc1)(C(=O)O)C1C[C@@H]1C(=O)O (some centres undefined) | 370 nM |  |
| COc1ccc(OC)c(CC[C@](N)(C(=O)O)C2C[C@@H]2C(=O)O)c1 (some centres undefined) | 170 nM |  |
| CSc1cccc(CC[C@](N)(C(=O)O)C2C[C@@H]2C(=O)O)c1 (some centres undefined) | 410 nM |  |
| NC(CC(c1ccccc1)c1ccccc1)(C(=O)O)[C@@H]1C[C@H]1C(=O)O (single isomer, unassigned) |  | Displacement ([1]; Membrane): 0% |
| N[C@@](CCc1ccccc1Oc1ccccc1)(C(=O)O)C1C[C@@H]1C(=O)O (some centres undefined) | 360 nM |  |
| COc1ccc(CC[C@](N)(C(=O)O)C2C[C@@H]2C(=O)O)cc1 (some centres undefined) | 1400 nM |  |
| N[C@@](CCc1cccc(-c2ccccc2)c1)(C(=O)O)C1C[C@@H]1C(=O)O (some centres undefined) | 510 nM |  |
| N[C@](CC1c2ccccc2Oc2ccccc21)(C(=O)O)C1C[C@H]1C(=O)O (stereo in doubt; 173) | 860 nM |  |
| N[C@@](CCc1ccc(Cl)cc1Cl)(C(=O)O)C1C[C@@H]1C(=O)O (some centres undefined) | 220 nM |  |
| N[C@@](CC(c1ccccc1)c1ccccc1)(C(=O)O)[C@H]1C[C@@H]1C(=O)O | 2000 nM |  |
| N[C@](CC1c2ccccc2Oc2ccccc21)(C(=O)O)C1C[C@H]1C(=O)O (stereo in doubt; 174) | 4200 nM |  |
| N[C@@](CCc1ccccc1Cl)(C(=O)O)C1C[C@@H]1C(=O)O (some centres undefined) | 260 nM |  |
| N[C@@](CCc1ccc(Br)cc1)(C(=O)O)C1C[C@@H]1C(=O)O (some centres undefined) | 680 nM |  |
| Cc1ccccc1CC[C@](N)(C(=O)O)C1C[C@@H]1C(=O)O (some centres undefined) | 570 nM |  |
| N[C@@](CCc1ccccc1C(F)(F)F)(C(=O)O)C1C[C@@H]1C(=O)O (some centres undefined) | 480 nM |  |
| CC(C)(C)c1cccc(CC[C@](N)(C(=O)O)C2C[C@@H]2C(=O)O)c1 (some centres undefined) | > 10000 nM |  |
| Cc1ccc(CC[C@](N)(C(=O)O)C2C[C@@H]2C(=O)O)cc1 (some centres undefined) | 590 nM |  |

Continued by falling IC50 [1], values first:

| IC50 [1] | SMILES | also measured |
| --- | --- | --- |
| 160 nM | N[C@@](CCc1cccc(F)c1)(C(=O)O)C1C[C@@H]1C(=O)O (some centres undefined) |  |
| 150 nM | N[C@@](CCc1cccc(O)c1)(C(=O)O)C1C[C@@H]1C(=O)O (some centres undefined) | IC50 [2]: 1000 nM; IC50 [3]: 260 nM |
| 140 nM | N[C@@](CCc1cccc(C(F)(F)F)c1)(C(=O)O)C1C[C@@H]1C(=O)O (some centres undefined) | IC50 [2]: 220 nM; IC50 [3]: 420 nM |
| 130 nM | N[C@@](CCc1cccc(F)c1F)(C(=O)O)C1C[C@@H]1C(=O)O (some centres undefined) |  |
| 110 nM | COc1cc(CC[C@](N)(C(=O)O)C2C[C@@H]2C(=O)O)cc(OC)c1 (some centres undefined) |  |
| 110 nM | CS(=O)(=O)c1cccc(CC[C@](N)(C(=O)O)C2C[C@@H]2C(=O)O)c1 (some centres undefined) [listing 2 of 2 here] | IC50 [2]: 190 nM; IC50 [3]: 180 nM |
| 100 nM | N[C@@](CCc1cccc(Cl)c1)(C(=O)O)C1C[C@@H]1C(=O)O (some centres undefined) | IC50 [2]: 180 nM; IC50 [3]: 180 nM |
| 94 nM | COc1cccc(CC[C@](N)(C(=O)O)C2C[C@@H]2C(=O)O)c1 (some centres undefined) | IC50 [2]: 430 nM; IC50 [3]: 160 nM |
| 89 nM | Cc1cccc(CC[C@](N)(C(=O)O)C2C[C@@H]2C(=O)O)c1 (stereo in doubt; 104) |  |
| 77 nM | NC(CCc1cccc(C(=O)O)c1)(C(=O)O)[C@H]1C[C@@H]1C(=O)O (some centres undefined) | IC50 [2]: 1800 nM; IC50 [3]: 80 nM |
| 69 nM | N[C@@](CCc1cccc(Br)c1)(C(=O)O)C1C[C@@H]1C(=O)O (some centres undefined) |  |
| 67 nM | N[C@@](CCc1ccc(Cl)c(Cl)c1)(C(=O)O)C1C[C@@H]1C(=O)O (some centres undefined) |  |
| 63 nM | N[C@@](CCc1ccc(F)cc1F)(C(=O)O)C1C[C@@H]1C(=O)O (some centres undefined) |  |
| 35 nM | N[C@](CC(c1ccccc1)c1ccccc1)(C(=O)O)[C@H]1C[C@@H]1C(=O)O | IC50 [2]: 220 nM; IC50 [3]: 170 nM |
| 34 nM | N[C@@](CCc1ccc(F)c(F)c1)(C(=O)O)C1C[C@@H]1C(=O)O (some centres undefined) |  |
| 29 nM | N[C@@](CCc1cc(Cl)cc(Cl)c1)(C(=O)O)C1C[C@@H]1C(=O)O (some centres undefined) |  |
| 22 nM | N[C@@](CCc1ccc(F)cc1)(C(=O)O)C1C[C@@H]1C(=O)O (some centres undefined) | IC50 [2]: 180 nM; IC50 [3]: 210 nM |
| 21 nM | N[C@@](CCc1cc(F)cc(F)c1)(C(=O)O)C1C[C@@H]1C(=O)O (some centres undefined) |  |
| 12 nM | Cc1cccc(CC[C@](N)(C(=O)O)C2C[C@@H]2C(=O)O)c1 (stereo in doubt; 180) |  |
